One compound from ChEMBL document CHEMBL3351516, “Efficient synthesis of eudistomin U and evaluation of its cytotoxicity” (Bioorg Med Chem Lett, 2014) can be followed below.

Each structure is given as a SMILES string. Converted amounts (≈) assume the structure as drawn. Some results are limits rather than exact numbers.

In one assay the test system is Staphylococcus aureus. Briefly: Antibacterial activity against Staphylococcus aureus measured after overnight incubation by spectrophotometry. In kind it is functional, organism-based. A digest of the protocol: (§1)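 Bacteria were grown overnight at 37 °C in Luria broth, subcultured to OD 0.1 and grown 2 h more. Culture was added to cuvettes holding 0.1–300 µM test agent (0.3% DMSO). Controls were DMSO and streptomycin: 0.500 µg/mL for P. aeruginosa, 0.0625 µg/mL for the others. Shaken at 37 °C with OD read every 2.5 h in duplicate to about 7.5 h. IC50 from sigmoidal fit, mean of three trials.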

For assay [1], the system named is Mycolicibacterium smegmatis. The experiment in a line: Antibacterial activity against Mycobacterium smegmatis measured every 2.5 hrs by spectrophotometry. The assay is classed as functional, organism-based. The essentials:
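M. smegmatis MC²155 was grown 48 h at 37 °C with shaking in 7H9 complete medium with Tween, diluted 1:1000 and grown overnight. It was then subcultured to OD 0.1 and grown 2 h. Exposed to 0.1–300 µM (0.3% DMSO), with DMSO and streptomycin 0.250 µg/mL controls. Shaken at 37 °C, OD read every 2.5 h in duplicate to about 7.5 h. Sigmoidal-fit IC50, mean of three trials.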

Another assay deals with Streptococcus pyogenes. The experiment in a line: Antibacterial activity against Streptococcus pyogenes measured after overnight incubation by spectrophotometry. The assay is classed as functional, organism-based. The essentials: as §1
A further assay has as its system Pseudomonas aeruginosa. Briefly: Antibacterial activity against Pseudomonas aeruginosa measured after overnight incubation by spectrophotometry. In kind it is functional, organism-based. The essentials:
as §1

A further assay deals with P388. Briefly: Growth inhibition of mouse P388 cells at 10 uM. In kind it is functional. The following applies: read-out: GI.
The subject of a further assay is Candida albicans. The experiment in a line: Antibacterial activity against Candida albicans measured every 2.5 hrs by spectrophotometry. In kind it is functional, organism-based. A digest of the protocol: (§2)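 Yeasts were grown overnight at 30 °C: S. cerevisiae in synthetic dextrose medium, C. albicans wild-type diploid in WYPD with glucose. Subcultured to OD 0.1 and grown 2 h. Exposed to 0.1–300 µM (0.3% DMSO), with DMSO and caspofungin 1 µg/mL controls. Shaken at 30 °C, OD read every 2.5 h in duplicate to about 7.5 h. Sigmoidal-fit IC50, mean of three trials.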

The test system of the next assay is Saccharomyces cerevisiae. Briefly: Antibacterial activity against Saccharomyces cerevisiae measured every 2.5 hrs by spectrophotometry. The assay is classed as functional, organism-based. The essentials:
as §2

A short description of assay [2]: Cytotoxicity against human C19 cells after 24 hrs by MTT assay. In kind it is functional, cell-based. As to conditions: C19, 24 h. A digest of the protocol: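 Thawed C-19 leukemia cells were grown 48 h in IMDM with penicillin, streptomycin and L-glutamate at 37 °C, 5% CO₂. Plated at 10,000 cells/well in IMDM, held 24 h, then treated 24 h with 0.1–300 µM (0.1% DMSO); DMSO control row. MTT (5 mg/mL in PBS, 20 µL/well) for 2 h, dissolved in DMSO, A490. IC50 from sigmoidal fit of percent survival.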

The nature of assay [3]: Cytotoxicity against human Caov3 cells after 24 hrs by MTT assay. In kind it is functional, cell-based. As to conditions: Caov-3, 24 h. A digest of the protocol:
(§3)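 Cells were grown 72 h in DMEM/F12 with penicillin, streptomycin and L-glutamate, trypsinized and counted. Plated at 10,000 cells/well in IMDM, held 24 h at 37 °C, 5% CO₂, then treated 24 h with 0.1–300 µM (0.1% DMSO); DMSO control row. MTT (5 mg/mL in PBS, 20 µL/well) for 2 h, dissolved in DMSO, A490. Sigmoidal-fit IC50 from percent survival.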

The subject of a further assay is Escherichia coli. Briefly: Antibacterial activity against Escherichia coli measured after overnight incubation by spectrophotometry. In kind it is functional, organism-based. A digest of the protocol:
as §1

The nature of assay [4]: Cytotoxicity against human WM266.4 cells after 24 hrs by MTT assay. In kind it is functional, cell-based. As to conditions: WM 266-4, 24 h. A digest of the protocol:
as §3

Consider `c1ccc2c(-c3nccc4c3[nH]c3ccccc34)c[nH]c2c1`, for which the IC50 is 6.4 µg/mL (≈ 22.6 µM) in the assay on Staphylococcus aureus; 3.6 µg/mL (≈ 12.7 µM) in assay [1]; 3.4 µg/mL (≈ 12 µM) in the assay on Streptococcus pyogenes; 27.7 µg/mL (≈ 97.8 µM) in the assay with Pseudomonas aeruginosa; greater than 30 µg/mL in the assay on Candida albicans; greater than 300 µg/mL in the assay with Saccharomyces cerevisiae. Moreover, the IC50 in [2] was found to be 15.6 µg/mL (≈ 55.1 µM); in assay [3], 24.9 µg/mL (≈ 87.9 µM); with Escherichia coli, 12.3 µg/mL (≈ 43.4 µM); in assay [4] it was 27.5 µg/mL (≈ 97.1 µM). Moreover, in the assay on P388, the inhibition of growth at 10 µM worked out at 38%.
